# Assay results reported in ChEMBL document CHEMBL1125251, “4'-Hydroxy-3-methoxyflavones with potent antipicornavirus activity” (J Med Chem, 1991).
# Active and inactive are the calls of the source. The rule behind the calls is not given here.
# Experiments:
# [1] = test system: Enterovirus C; assay: The ratio of the poliovirus viral titer of the virus control (reduction factor) to the viral titer in the presence of the maximal non-toxic dose (RF MNTD); assay type: functional
# Procedure, shortened: (§1)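 Poliovirus type 1 Brunhilde 1A/S3 in Vero monolayers. Serial 10-fold virus dilutions adsorbed 1 h at 37 °C, then serial 2-fold compound dilutions were added. Incubated at 37 °C and scored for CPE by light microscopy, with a 3-day readout. Titer reduction is control/treated TCD50/mL. ED99 is the minimum concentration inhibiting 99% of virus. Virus, cell and compound controls were included.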
# [2] = test system: Enterovirus C; assay: Maximal non-toxic dose (MNTD) that shows antiviral activity.; assay type: functional
# Procedure, shortened: (§2)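 End-point titration. Poliovirus type 1 Brunhilde was run in Vero cells at 37 °C with a 3-day read. Rhinovirus 15 was run in human skin fibroblasts at 33 °C with a 7-day read. Monolayers got serial 10-fold virus dilutions and adsorbed 1 h at 37 °C, then serial 2-fold compound dilutions (DMSO stock in maintenance medium). CPE was read by light microscopy. RF = control titer (TCD50/mL) / titer at maximal nontoxic dose.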
# [3] = test system: Enterovirus C; assay: Minimum drug concentration at which 99% of the polio virus is inhibited; NA= Not active; assay type: functional, organism-based; procedure, shortened: as §1
# [4] = Cytotoxic dose at which 50% growth of normal cells is inhibited; assay type: cell-based; conditions: chlorocebus sabaeus, Vero cells; read-out: CyD50
# Procedure, shortened: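 Cell-growth cytotoxicity in Vero cells or human skin fibroblasts. Serial 2-fold dilutions in M-199 with 6% newborn calf serum were added in quadruplicate to 10⁶ cells and held 6 days at 37 °C. Cells were trypsinized, counted and reseeded with compound, repeated five times. Generation time was calculated per concentration. CyD50 = lowest concentration at least doubling generation time versus untreated cells.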
# [5] = species on record: Rattus norvegicus; assay: Mutagenicity evaluated by calculating number of revertants using Salmonella Typhimurium strain TA 100 (0.25 mg/plate) without S9 mix from rat liver according to the plate incorporation assay.; assay type: functional
# Procedure, shortened: (§3)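 Ames plate incorporation assay with Salmonella typhimurium TA98 or TA100, without S9, at 0.25 mg/plate. Revertants per plate were counted on duplicate plates per dose. Quercetin was the standard mutagen.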
# [6] = species on record: Rattus norvegicus; assay: Mutagenicity evaluated by calculating number of revertants using Salmonella Typhimurium strain TA 98 (0.25 mg/plate) without S9 mix from rat liver; assay type: functional; procedure, shortened: as §3
# [7] = Therapeutic Index measured as the ratio of CyD50(polio) / ED99(polio) values; assay type: organism-based; conditions: enterovirus c; read-out: Therapeutic index 99
# Procedure, shortened: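 TI99 = CyD50/ED99 for poliovirus. ED99 came from end-point titration in Vero cells at 37 °C over 3 days. CyD50 came from Vero cell growth: 10⁶ cells were given serial 2-fold compound dilutions in quadruplicate for 6 days at 37 °C, then trypsinized, counted and reseeded, repeated five times. Generation time was calculated per concentration.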
# [8] = test system: Enterovirus C; assay: Minimum drug concentration at which 99% of the polio virus is inhibited; assay type: functional; procedure, shortened: as §1
# [9] = test system: Human rhinovirus sp.; assay: Minimum drug concentration at which 99% of the rhino virus is inhibited; NA= not active; assay type: functional, organism-based
# Procedure, shortened: (§4)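 End-point titration with rhinovirus type 15 on human skin fibroblast monolayers. Cells were infected with serial 10-fold virus dilutions and allowed 1 h adsorption at 37 °C. Serial 2-fold compound dilutions were then added and plates incubated at 33 °C. CPE was read daily by light microscopy for at least 1 week, titres as TCD50/mL. ED99 = minimum concentration inhibiting 99% of virus.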
# [10] = test system: Human rhinovirus sp.; assay: Cytotoxic dose at which 50% growth of normal cells is inhibited against rhino virus infection.; assay type: functional
# Procedure, shortened: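 Human skin fibroblasts, 10⁶ cells per flask, given serial 2-fold dilutions in quadruplicate in M-199 with 6% newborn calf serum and held 6 days at 37 °C. Cells were trypsinized, counted in a chamber and reseeded with compound over five repeat cycles. CyD50 = lowest concentration at least doubling cell generation time relative to untreated control.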
# [11] = test system: Enterovirus C; assay: Minimal dose which produces titer reduction at 10 ug/mL (mD RF10e3); assay type: functional
# [12] = Therapeutic Index measured as the ratio of CyD50 (rhino) / ED99 (rhino) values.; conditions: read-out: Therapeutic index 99
# Procedure, shortened: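 TI99 = CyD50/ED99 for rhinovirus 15. ED99 came from end-point titration in human skin fibroblasts at 33 °C over 7 days. CyD50 came from fibroblast growth: 10⁶ cells were given serial 2-fold compound dilutions in quadruplicate for 6 days at 37 °C, then counted and reseeded, repeated five times. Generation time was calculated per concentration.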
# [13] = test system: Human rhinovirus sp.; assay: Antirhinovirus activity against rhinovirus serotype 9 which were grown on Ohio HeLa cells; assay type: functional
# [14] = test system: Human rhinovirus sp.; assay: Antirhinovirus activity against rhinovirus serotype 41 which were grown on Ohio HeLa cells; assay type: functional
# [15] = test system: Human rhinovirus sp.; assay: Antirhinovirus activity against rhinovirus serotype 89 which were grown on Ohio HeLa cells; assay type: functional
# [16] = test system: Human rhinovirus sp.; assay: Antirhinovirus activity against rhinovirus serotype 2 which were grown on Ohio HeLa cells; assay type: functional
# [17] = test system: Human rhinovirus sp.; assay: Antirhinovirus activity against rhinovirus serotype 39 which were grown on Ohio HeLa cells; assay type: functional
# [18] = test system: Human rhinovirus sp.; assay: Antirhinovirus activity against rhinovirus serotype 59 which were grown on Ohio HeLa cells; assay type: functional
# [19] = test system: Human rhinovirus sp.; assay: Minimum drug concentration at which 99% of the rhino virus is inhibited.; assay type: functional; procedure, shortened: as §4
# [20] = test system: Human rhinovirus sp.; assay: Antirhinovirus activity against rhinovirus serotype 14 which were grown on Ohio HeLa cells; assay type: functional
# [21] = test system: Human rhinovirus sp.; assay: Antirhinovirus activity against rhinovirus serotype 70 which were grown on Ohio HeLa cells; assay type: functional
# [22] = test system: Human rhinovirus sp.; assay: Antirhinovirus activity against rhinovirus serotype 29 which were grown on Ohio HeLa cells; assay type: functional
# [23] = test system: Human rhinovirus sp.; assay: Antirhinovirus activity against rhinovirus serotype 15 which were grown on Ohio HeLa cells; assay type: functional
# [24] = test system: Human rhinovirus sp.; assay: Antirhinovirus activity against rhinovirus serotype 63 which were grown on Ohio HeLa cells; assay type: functional
# [25] = test system: Human rhinovirus sp.; assay: Antirhinovirus activity against rhinovirus serotype 85 which were grown on Ohio HeLa cells; assay type: functional
# [26] = species on record: Rattus norvegicus; assay: Mutagenicity evaluated by calculating number of revertants using Salmonella Typhimurium strain TA 100 (2.5 mg/plate) with S9 mix from rat liver; assay type: functional
# Procedure, shortened: (§5)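 Ames plate incorporation assay with Salmonella typhimurium TA 98 or TA 100, with or without rat liver S9 (20 µL S9 per plate). S9 came from male Wistar rats induced with phenobarbital (0.1% in drinking water) plus β-naphthoflavone (80 mg/kg ip on day 5 in corn oil), fasted 24 h and killed on day 7. Revertants per plate counted on duplicate plates per dose.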
# [27] = species on record: Rattus norvegicus; assay: Mutagenicity evaluated by calculating number of revertants using Salmonella Typhimurium strain TA 98 (2.5 mg/plate) without S9 mix from rat liver according to the plate incorporation assay.; assay type: functional; procedure, shortened: as §5
# [28] = species on record: Rattus norvegicus; assay: Compound was evaluated for the mutagenicity by calculating number of revertants using Salmonella Typhimurium strain TA 98 (2.5 mg/plate) with S9 mix from rat liver; assay type: functional; procedure, shortened: as §5
# [29] = species on record: Rattus norvegicus; assay: Mutagenicity evaluated by calculating number of revertants using Salmonella Typhimurium strain TA 100 (0.25 mg/plate) with S9 mix from rat liver; assay type: functional; procedure, shortened: as §5
# [30] = species on record: Rattus norvegicus; assay: Compound was evaluated for the mutagenicity by calculating number of revertants using Salmonella Typhimurium strain TA 98 (0.25 mg/plate) with S9 mix from rat liver; assay type: functional; procedure, shortened: as §5
# [31] = species on record: Rattus norvegicus; assay: Mutagenicity evaluated by calculating number of revertants using Salmonella Typhimurium strain TA 100 (2.5 mg/plate) without S9 mix from rat liver; assay type: functional; procedure, shortened: as §5
# [32] = test system: Enterovirus C; assay: The ratio of the viral titer of the virus control (reduction factor) to the viral titer in the presence of the maximal non-toxic dose (RF MNTD) of the compound; assay type: functional; procedure, shortened: as §2
Structure (SMILES),Reduction factor [1],Max non-toxic dose [2],CC50 [4],selectivity ratio [7],ED99 [8],CyD50 [10],Minimal dose [11],MIC50 [13],MIC50 [14],MIC50 [15],MIC50 [16],MIC50 [17],MIC50 [18],MIC50 [20],MIC50 [22],MIC50 [23],other results
COc1ccc(-c2oc3c(OC)cccc3c(=O)c2OC)cc1,1,100 µg/mL,> 200 µg/mL,,,,,,,,,,,,,,ED99 [3]: inactive
O=c1c(O)c(-c2ccc(O)c(O)c2)oc2cc(O)cc(O)c12 [QUERCETIN],,,,,,,,,,,,,,,,,Revertants/plate [5]: 589; Revertants/plate [6]: 1100
CCOc1c(-c2ccc(O)cc2)oc2cc(C)ccc2c1=O,1,25 µg/mL,25 µg/mL,< 1,>25 µg/mL,25 µg/mL,,,,,,,,,,,ED99 [9]: inactive
Cc1ccc2c(=O)c(OC(C)C)c(-c3ccc(O)cc3)oc2c1,,,2 µg/mL,,,2 µg/mL,,,,,,,,,,,ED99 [9]: inactive
COc1cc(-c2oc3cc(O)c(OC)c(O)c3c(=O)c2OC)ccc1O,10000,10 µg/mL,1 µg/mL,,,,1 µg/mL,,,,,,,,,,ED99 [3]: inactive
COc1cc(C)c2c(=O)c(OC)c(-c3ccc(O)cc3)oc2c1,100000,25 µg/mL,50 µg/mL,50,1 µg/mL,50 µg/mL,0.5 µg/mL,0.2 µg/mL,0.375 µg/mL,0.2 µg/mL,2.4 µg/mL,12 µg/mL,3 µg/mL,10.8 µg/mL,0.175 µg/mL,0.4 µg/mL,selectivity ratio [12]: 2; ED99 [19]: 25 µg/mL; MIC50 [21]: 5 µg/mL
N=C(N)N [GUANIDINE],,,,,,,,375 µg/mL,1000 µg/mL,1000 µg/mL,> 64 µg/mL,109 µg/mL,350 µg/mL,7 µg/mL,> 64 µg/mL,438 µg/mL,MIC50 [24]: 500 µg/mL; MIC50 [25]: 750 µg/mL; MIC50 [21]: 6 µg/mL
COc1c(-c2ccc(O)cc2)oc2cc(O)c(C)c(C)c2c1=O,1000000,>100 µg/mL,> 100 µg/mL,> 1000,0.1 µg/mL,100 µg/mL,<2.5 µg/mL,0.156 µg/mL,0.088 µg/mL,0.5 µg/mL,0.044 µg/mL,0.088 µg/mL,0.016 µg/mL,0.072 µg/mL,0.078 µg/mL,0.088 µg/mL,selectivity ratio [12]: > 200; Revertants/plate [26]: 94; Revertants/plate [5]: 110; MIC50 [24]: 0.074 µg/mL; ED99 [19]: 0.5 µg/mL; Revertants/plate [27]: 10; Revertants/plate [6]: 12; MIC50 [25]: 0.076 µg/mL; Revertants/plate [28]: 9; Revertants/plate [29]: 103; Revertants/plate [30]: 20; Revertants/plate [31]: 85
COc1c(-c2ccc(O)cc2)oc2ccc(N)cc2c1=O,,10 µg/mL,10 µg/mL,2,5 µg/mL,,10 µg/mL,,,,,,,,,,Reduction factor [32]: 10000
